Measurements reported in ChEMBL document CHEMBL4392833, “Thiazolyl-pyrazole derivatives as potential antimycobacterial agents” (Bioorg Med Chem Lett, 2019).

What was measured:
[1] = tested on: Mycobacterium tuberculosis variant bovis; experiment: Antitubercular activity against dormant stage of Mycobacterium bovis BCG ATCC 35743 assessed as growth inhibition at 30 ug/ml after 12 days by nitrate reductase assay relative to control; format: functional; conditions: BCG str. ATCC 35743, 288 h
[2] = tested on: Mycobacterium tuberculosis variant bovis; experiment: Antitubercular activity against dormant stage of Mycobacterium bovis BCG ATCC 35743 assessed as growth inhibition at 10 ug/ml after 12 days by nitrate reductase assay relative to control; format: functional; conditions: BCG str. ATCC 35743, 288 h
[3] = tested on: Mycobacterium tuberculosis variant bovis; experiment: Antitubercular activity against dormant stage of Mycobacterium bovis BCG ATCC 35743 assessed as growth inhibition at 3 ug/ml after 12 days by nitrate reductase assay relative to control; format: functional; conditions: BCG str. ATCC 35743, 288 h
[4] = tested on: Mycobacterium tuberculosis variant bovis; experiment: Antitubercular activity against dormant stage of Mycobacterium bovis BCG ATCC 35743 by two fold dilution technique; format: functional; conditions: BCG str. ATCC 35743
Procedure, shortened: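 MIC against dormant-stage bacilli, read out by XTT reduction menadione assay (XRMA), with rifampicin MIC determined the same way as reference.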

[5] = tested on: Mycobacterium tuberculosis variant bovis; experiment: Antitubercular activity against dormant stage of Mycobacterium bovis BCG ATCC 35743 after 12 days by nitrate reductase assay; format: functional, organism-based; conditions: BCG str. ATCC 35743, 288 h
[6] = tested on: Mycobacterium tuberculosis variant bovis; experiment: Potency index, ratio of rifampicin MIC to test compound MIC for dormant stage of Mycobacterium bovis BCG ATCC 35743; format: functional, BCG str. ATCC 35743

Cc1ccc2oc(-c3cn(-c4ccc(F)cc4)nc3-c3sc(C)nc3C)cc(=O)c2c1 gave an inhibition at 30 µg/mL [1] of 95.6%, an inhibition at 10 µg/mL [2] of 96.6% and an inhibition at 3 µg/mL [3] of 97.6%. For the same compound, the MIC90 [4] was 1.18 µM and the IC50 [5] was 5.89 µM.
In the case of Cc1nc(C)c(-c2nn(-c3ccc(F)cc3)cc2/C=C/C(=O)c2cc(Cl)cc(Cl)c2O)s1, the inhibition at 30 µg/mL [1] is reported as 29.8%, the inhibition at 10 µg/mL [2] is reported as 10.1% and the inhibition at 3 µg/mL [3] is reported as 8.72%. The MIC90 [4] was > 30 µg/mL and the IC50 [5] was > 30 µg/mL.
For Cc1nc(C)c(-c2nn(-c3ccc(F)cc3)cc2/C=C/C(=O)c2cc(Cl)c(C)cc2O)s1, the inhibition at 30 µg/mL [1] was 97.2%, the inhibition at 10 µg/mL [2] was 52.8% and the inhibition at 3 µg/mL [3] was 8.47%. It also gave an MIC90 [4] of 6.85 µM and an IC50 [5] of 0.79 µM.
Work on Cc1nc(C)c(-c2nn(-c3ccc(F)cc3)cc2/C=C/C(=O)c2c(O)cc(C)c(Cl)c2C)s1 yielded an inhibition at 30 µg/mL [1] of 9.91%, an inhibition at 10 µg/mL [2] of 4.19% and an inhibition at 3 µg/mL [3] of 8.39%. The MIC90 [4] was > 30 µg/mL and the IC50 [5] was > 30 µg/mL.
With Cc1ccc(O)c(C(=O)/C=C/c2cn(-c3ccc(F)cc3)nc2-c2sc(C)nc2C)c1 the inhibition at 30 µg/mL [1] was 96.9%, the inhibition at 10 µg/mL [2] was 85.2% and the inhibition at 3 µg/mL [3] was 60.9%. The MIC90 [4] was 16.2 µM and the IC50 [5] was 1.59 µM.
In the case of Cc1nc(C)c(-c2nn(-c3ccc(F)cc3)cc2C2CC(c3c(O)cc(C)c(Cl)c3C)=NN2)s1 (stereo not drawn), the inhibition at 30 µg/mL [1] is reported as 98.4%, the inhibition at 10 µg/mL [2] is reported as 98% and the inhibition at 3 µg/mL [3] is reported as 89%. For the same compound, the MIC90 [4] was 4.55 µM and the IC50 [5] was 5.04 µM.
In the case of Cc1ccc(O)c(C2=NNC(c3cn(-c4ccc(F)cc4)nc3-c3sc(C)nc3C)C2)c1 (stereo not drawn), the inhibition at 30 µg/mL [1] is reported as 97.5%, the inhibition at 10 µg/mL [2] is reported as 82.7% and the inhibition at 3 µg/mL [3] is reported as 33%. The MIC90 [4] was 63.1 µM and the IC50 [5] was 46.4 µM.
Compound Cc1nc(C)c(-c2nn(-c3ccc(F)cc3)cc2/C=C/C(=O)c2cc(Cl)ccc2O)s1 has an inhibition at 30 µg/mL [1] of 19.6%, an inhibition at 10 µg/mL [2] of 5.45% and an inhibition at 3 µg/mL [3] of 5.71%. The MIC90 [4] was > 30 µg/mL and the IC50 [5] was > 30 µg/mL.
Cc1nc(C)c(-c2nn(-c3ccc(F)cc3)cc2C2CC(c3cc(Cl)c(C)cc3O)=NN2)s1 (stereo not drawn) gave an inhibition at 30 µg/mL [1] of 98.5%, an inhibition at 10 µg/mL [2] of 89.7% and an inhibition at 3 µg/mL [3] of 69.6%. It also gave an MIC90 [4] of 4.77 µM and an IC50 [5] of 9.65 µM.
CO[C@H]1/C=C/O[C@@]2(C)Oc3c(C)c(O)c4c(O)c(c(/C=N/N5CCN(C)CC5)c(O)c4c3C2=O)NC(=O)/C(C)=C\C=C\[C@H](C)[C@H](O)[C@@H](C)[C@@H](O)[C@@H](C)[C@H](OC(C)=O)[C@@H]1C [RIFAMPIN] showed an MIC90 [4] of 0.98 µM and an IC50 [5] of 0.91 µM.
Cc1nc(C)c(-c2nn(-c3ccc(F)cc3)cc2/C=C/C(=O)c2cc(Br)ccc2O)s1 was tested, and the inhibition at 30 µg/mL [1] was 19.2%, the inhibition at 10 µg/mL [2] was 16.4% and the inhibition at 3 µg/mL [3] was 5.7%. For the same compound, the MIC90 [4] was > 30 µg/mL and the IC50 [5] was > 30 µg/mL.
Cc1nc(C)c(-c2nn(-c3ccc(F)cc3)cc2C2CC(c3cc(Cl)ccc3O)=NN2)s1 (stereo not drawn) gave an inhibition at 30 µg/mL [1] of 99.7%, an inhibition at 10 µg/mL [2] of 99.7% and an inhibition at 3 µg/mL [3] of 99.2%. It also gave an MIC90 [4] of 1.54 µM and an IC50 [5] of 2.48 µM.
Compound Cc1nc(C)c(-c2nn(-c3ccc(F)cc3)cc2C2CC(c3cc(Br)ccc3O)=NN2)s1 (stereo not drawn) has an inhibition at 30 µg/mL [1] of 99.5%, an inhibition at 10 µg/mL [2] of 98.7% and an inhibition at 3 µg/mL [3] of 96.2%. For the same compound, the MIC90 [4] was 0.39 µM, the Ratio [6] was 4 and the IC50 [5] was 5.79 µM.
In the case of Cc1nc(C)c(-c2nn(-c3ccc(F)cc3)cc2-c2cc(=O)c3cc(Cl)c(C)cc3o2)s1, the inhibition at 30 µg/mL [1] is reported as 98.2%, the inhibition at 10 µg/mL [2] is reported as 98.9% and the inhibition at 3 µg/mL [3] is reported as 99.7%. For the same compound, the MIC90 [4] was 2.85 µM and the IC50 [5] was 3.69 µM.
